Assay results published in ChEMBL document CHEMBL2346534, “Design, synthesis and in vitro anti-proliferative activity of 4,6-quinazolinediamines as potent EGFR-TK inhibitors” (Eur J Med Chem, 2013).
pIC50: −log10 of the molar value.

Legend:
LOX IMVI = test: Cytotoxicity against human LOXIMVI cells after 48 hrs by SRB assay; type: functional
Procedure, shortened: (§1)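 NCI 60-panel five-dose screen. Cells in RPMI 1640 with 5% FBS and 2 mM L-glutamine, plated at 5000–40,000 cells/well by doubling time, preincubated 24 h at 37 °C/5% CO2. Drug from DMSO stock added at 0.01, 0.1, 1, 10 and 100 µM, then 48 h. TCA fixation, SRB stain, absorbance at 515 nm, time-zero plates included. GI50 = 50% reduction in net protein increase versus control.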

HT-29 = test: Cytotoxicity against human HT-29 cells after 48 hrs by SRB assay; type: functional; settings: HT-29, 48 h; procedure, shortened: as §1
KM12 = test: Cytotoxicity against human KM12 cells after 48 hrs by SRB assay; type: functional; settings: KM12, 48 h; procedure, shortened: as §1
NCI-H522 = test: Cytotoxicity against human NCI-H522 cells after 48 hrs by SRB assay; type: functional; settings: NCI-H522, 48 h
Procedure, shortened: (§2)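 NCI 60-panel five-dose screen. Cells in RPMI 1640 with 5% FBS and 2 mM L-glutamine are plated at 5000–40,000 cells/well by doubling time and preincubated 24 h at 37 °C in 5% CO2. Drug in DMSO is tested at 0.01, 0.1, 1, 10 and 100 μM for 48 h. Cells are TCA-fixed, stained with SRB and read at 515 nm. GI50 is the concentration giving 50% reduction in net protein increase relative to time-zero and control plates.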

A498 = test: Cytotoxicity against human A498 cells after 48 hrs by SRB assay; type: functional; settings: A498, 48 h; procedure, shortened: as §1
SNB-19 = test: Cytotoxicity against human SNB19 cells after 48 hrs by SRB assay; type: functional; settings: SNB-19, 48 h; procedure, shortened: as §2
MCF7 = test: Cytotoxicity against human MCF7 cells after 48 hrs by SRB assay; type: functional; settings: MCF7, 48 h; procedure, shortened: as §1
SK-OV-3 = test: Cytotoxicity against human SKOV3 cells after 48 hrs by SRB assay; type: functional; settings: SK-OV-3, 48 h; procedure, shortened: as §2
DU-145 = test: Cytotoxicity against human DU145 cells after 48 hrs by SRB assay; type: functional; settings: DU-145, 48 h; procedure, shortened: as §1
U-251 = test: Cytotoxicity against human U251 cells after 48 hrs by SRB assay; type: functional; settings: U-251, 48 h
Procedure, shortened: (§3)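 NCI 60 five-dose screen. Cells in RPMI 1640 with 5% FBS and 2 mM L-glutamine, plated at 5000–40,000 cells/well by doubling time, pre-incubated 24 h at 37 °C, 5% CO2. Time-zero plates TCA-fixed at drug addition. Final concentrations 0.01, 0.1, 1, 10 and 100 µM (DMSO stock), 48 h exposure. TCA fixation, 0.4% SRB stain, absorbance 515 nm. GI50 from [(Ti−Tz)/(C−Tz)]×100 = 50.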

PC-3 = test: Cytotoxicity against human PC3 cells after 48 hrs by SRB assay; type: functional; settings: PC-3, 48 h; procedure, shortened: as §2
[1] = target: Epidermal growth factor receptor (Homo sapiens, UniProt P00533); test: Inhibition of EGFR tyrosine kinase (unknown origin) using poly (Glu,Tyr) as substrate after 30 mins by ADP-GloTM assay
MDA-MB-468 = test: Cytotoxicity against human MDA-MB-468 cells after 48 hrs by SRB assay; type: functional; settings: MDA-MB-468, 48 h; procedure, shortened: as §2
Malme-3M = test: Cytotoxicity against human MALME-3M cells after 48 hrs by SRB assay; type: functional; procedure, shortened: as §1
UO-31 = test: Cytotoxicity against human UO31 cells after 48 hrs by SRB assay; type: functional; settings: UO-31, 48 h; procedure, shortened: as §3
M14 = test: Cytotoxicity against human M14 cells after 48 hrs by SRB assay; type: functional; settings: M14, 48 h; procedure, shortened: as §1
OVCAR-5 = test: Cytotoxicity against human OVCAR5 cells after 48 hrs by SRB assay; type: functional; settings: OVCAR-5, 48 h; procedure, shortened: as §2
SF-268 = test: Cytotoxicity against human SF268 cells after 48 hrs by SRB assay; type: functional; settings: SF-268, 48 h; procedure, shortened: as §2
NCI-H460 = test: Cytotoxicity against human NCI-H460 cells after 48 hrs by SRB assay; type: functional; settings: NCI-H460, 48 h; procedure, shortened: as §2
HCT-15 = test: Cytotoxicity against human HCT15 cells after 48 hrs by SRB assay; type: functional; settings: HCT-15, 48 h; procedure, shortened: as §1
SK-MEL-2 = test: Cytotoxicity against human SK-MEL-2 cells after 48 hrs by SRB assay; type: functional; settings: SK-MEL-2, 48 h; procedure, shortened: as §2
NCI-H322M = test: Cytotoxicity against human NCI-H322M cells after 48 hrs by SRB assay; type: functional; procedure, shortened: as §2
HOP-62 = test: Cytotoxicity against human HOP62 cells after 48 hrs by SRB assay; type: functional; settings: HOP-62, 48 h; procedure, shortened: as §1
CAKI-1 = test: Cytotoxicity against human Caki1 cells after 48 hrs by SRB assay; type: functional; settings: CAKI-1, 48 h; procedure, shortened: as §1
SF-295 = test: Cytotoxicity against human SF295 cells after 48 hrs by SRB assay; type: functional; settings: SF-295, 48 h; procedure, shortened: as §2
NCI-H226 = test: Cytotoxicity against human NCI-H226 cells after 48 hrs by SRB assay; type: functional; settings: NCI-H226, 48 h; procedure, shortened: as §2
[2] = Cytotoxicity against human EKVX cells after 48 hrs by SRB assay; type: functional; procedure, shortened: as §1
[3] = read-out: LC50 (the source's name)

Chain of Epidermal growth factor receptor (P00533 whole entry): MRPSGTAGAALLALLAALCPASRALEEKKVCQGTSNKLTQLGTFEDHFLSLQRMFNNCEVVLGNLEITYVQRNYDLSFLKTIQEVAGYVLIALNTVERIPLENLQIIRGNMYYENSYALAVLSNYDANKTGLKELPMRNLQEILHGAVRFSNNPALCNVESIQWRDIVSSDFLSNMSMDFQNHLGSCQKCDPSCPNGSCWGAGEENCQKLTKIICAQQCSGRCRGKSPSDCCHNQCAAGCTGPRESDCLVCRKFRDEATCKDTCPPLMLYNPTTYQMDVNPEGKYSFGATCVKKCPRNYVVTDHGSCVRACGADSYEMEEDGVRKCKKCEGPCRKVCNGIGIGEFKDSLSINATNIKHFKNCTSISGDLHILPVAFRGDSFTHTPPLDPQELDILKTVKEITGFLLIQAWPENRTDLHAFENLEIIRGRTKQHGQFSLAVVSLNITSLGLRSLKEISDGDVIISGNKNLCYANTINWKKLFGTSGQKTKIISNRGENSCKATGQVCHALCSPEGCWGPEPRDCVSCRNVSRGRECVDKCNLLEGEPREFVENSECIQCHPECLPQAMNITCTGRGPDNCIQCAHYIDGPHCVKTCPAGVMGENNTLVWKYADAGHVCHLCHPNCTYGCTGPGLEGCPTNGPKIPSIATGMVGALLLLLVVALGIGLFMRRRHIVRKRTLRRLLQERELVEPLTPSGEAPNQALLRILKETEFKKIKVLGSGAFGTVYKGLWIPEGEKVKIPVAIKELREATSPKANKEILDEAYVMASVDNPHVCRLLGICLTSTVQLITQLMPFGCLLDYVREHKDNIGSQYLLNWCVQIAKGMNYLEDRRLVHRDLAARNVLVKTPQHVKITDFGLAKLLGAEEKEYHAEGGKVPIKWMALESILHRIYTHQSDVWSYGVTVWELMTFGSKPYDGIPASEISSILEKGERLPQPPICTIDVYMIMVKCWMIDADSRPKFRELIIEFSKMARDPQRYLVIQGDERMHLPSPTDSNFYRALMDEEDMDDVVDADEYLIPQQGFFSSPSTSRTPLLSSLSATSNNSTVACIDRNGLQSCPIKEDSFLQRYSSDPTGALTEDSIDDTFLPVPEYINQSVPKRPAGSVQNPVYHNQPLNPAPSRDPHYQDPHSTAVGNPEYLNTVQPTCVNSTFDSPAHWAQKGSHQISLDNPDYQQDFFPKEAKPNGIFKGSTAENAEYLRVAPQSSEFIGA

Structure (SMILES): NC(=O)Nc1ccc2ncnc(Nc3ccc(Cl)cc3)c2c1
- GI50 (LOX IMVI): 19.3 µM
- TGI (LOX IMVI): 68.7 µM
- CC50 (LOX IMVI; [3]): > 100 µM
- GI50 (HT-29): 24 µM
- TGI (HT-29): > 100 µM
- CC50 (HT-29; [3]): > 100 µM
- GI50 (KM12): 28.4 µM
- TGI (KM12): > 100 µM
- CC50 (KM12; [3]): > 100 µM
- GI50 (NCI-H522): 2.4 µM
- TGI (NCI-H522): 20.9 µM
- CC50 (NCI-H522; [3]): > 100 µM
- GI50 (A498): 0.45 µM
- TGI (A498): 13 µM
- CC50 (A498; [3]): 64.8 µM
- GI50 (SNB-19): 9.02 µM
- TGI (SNB-19): > 100 µM
- CC50 (SNB-19; [3]): > 100 µM
- GI50 (MCF7): 26.2 µM
- TGI (MCF7): > 100 µM
- CC50 (MCF7; [3]): > 100 µM
- GI50 (SK-OV-3): 3.52 µM
- TGI (SK-OV-3): 20.5 µM
- CC50 (SK-OV-3; [3]): > 100 µM
- GI50 (DU-145): 2.72 µM
- TGI (DU-145): > 100 µM
- CC50 (DU-145; [3]): > 100 µM
- GI50 (U-251): 23.9 µM
- TGI (U-251): > 100 µM
- CC50 (U-251; [3]): > 100 µM
- GI50 (PC-3): 16.7 µM
- TGI (PC-3): 92.5 µM
- CC50 (PC-3; [3]): > 100 µM
- pIC50 [1]: 7.21
- GI50 (MDA-MB-468): 1.09 µM
- TGI (MDA-MB-468): 3.95 µM
- CC50 (MDA-MB-468; [3]): > 100 µM
- GI50 (Malme-3M): 22 µM
- TGI (Malme-3M): 60.7 µM
- CC50 (Malme-3M; [3]): > 100 µM
- GI50 (UO-31): 4.22 µM
- TGI (UO-31): 43 µM
- CC50 (UO-31; [3]): > 100 µM
- GI50 (M14): 25 µM
- TGI (M14): 76 µM
- CC50 (M14; [3]): > 100 µM
- GI50 (OVCAR-5): 15.2 µM
- TGI (OVCAR-5): 90.3 µM
- CC50 (OVCAR-5; [3]): > 100 µM
- GI50 (SF-268): 17.1 µM
- TGI (SF-268): > 100 µM
- CC50 (SF-268; [3]): > 100 µM
- GI50 (NCI-H460): 22.4 µM
- TGI (NCI-H460): > 100 µM
- CC50 (NCI-H460; [3]): > 100 µM
- GI50 (HCT-15): 17.8 µM
- TGI (HCT-15): > 100 µM
- CC50 (HCT-15; [3]): > 100 µM
- GI50 (SK-MEL-2): 15.1 µM
- TGI (SK-MEL-2): 42.7 µM
- CC50 (SK-MEL-2; [3]): > 100 µM
- GI50 (NCI-H322M): 0.36 µM
- TGI (NCI-H322M): 6.64 µM
- CC50 (NCI-H322M; [3]): > 100 µM
- GI50 (HOP-62): 21.1 µM
- TGI (HOP-62): 84.4 µM
- CC50 (HOP-62; [3]): > 100 µM
- GI50 (CAKI-1): 1.33 µM
- TGI (CAKI-1): 21.5 µM
- CC50 (CAKI-1; [3]): > 100 µM
- GI50 (SF-295): 14.8 µM
- TGI (SF-295): 45.5 µM
- CC50 (SF-295; [3]): > 100 µM
- GI50 (NCI-H226): 22.3 µM
- TGI (NCI-H226): > 100 µM
- CC50 (NCI-H226; [3]): > 100 µM
- GI50 [2]: 0.37 µM
- TGI [2]: 4.46 µM
- CC50 [2, 3]: > 100 µM
